# Most compounds without a hit are left out; they make up all but 8.9% or so of the library.
# b-catenin transl: modulators of beta-catenin nuclear translocation, primary screen, imaging, HeLa cells, immunofluorescence, high-content. 0.3% of 190,000 active. nuclear translocation activity, % at 5 µM;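 active = nuclear translocation activity above 50% at 5 µM, with a well cell count of 50 or more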;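 note: per-cell ratio of nuclear to cytoplasmic median beta-catenin stain intensity; plate controls were DMSO negative control for no effect and GSK-3 inhibitor IX positive control for full effect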
#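 Assay system: human HeLa cells, native beta-catenin; doses: 5 µM primary, 0.02–20 µM confirmation; incubation: compound treatment 24 h, 37°C, 5% CO2; technique: fluorescence imaging of beta-catenin antibody stain plus DAPI; measure: % activation, nuclear-to-cytoplasmic median beta-catenin signal ratio per cell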
# HSV replic up: enhancers of HSV replication in host cells, fold increase, host cell viability. HSV replication augmentation in cells. maximum fold increase. 0.005% of 220,000 active; in the data active = maximum fold increase above about 1.5; tested in PC3 cells
# MT stabilizer: microtubule stabilizers in HeLa cells, primary screen, imaging, high-content imaging | HeLa tubulin immunostaining HCS, 24 h; share of cells brighter than vehicle mean+2SD | % tubulin-high responders, % at 10 µM | 0.83% of 200,000 active | AID 2205, 2009;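 active = plate Z-score above 3 for both tubulin-high and condensed-nucleus cell shares, with cell loss under 80%, at 10 µM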;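 note: anti alpha tubulin signal scored within the nucleus-defined area of each cell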
# L major viab: Leishmania major promastigote growth inhibition, primary screen; 9% of 200,000 active; Leishmania major promastigotes, resazurin fluorescence viability; AID 1063, 2008; inhibition, % at 10 µM; in the data active = inhibition above about 50%;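 note: promastigotes grown with compound for 44 hours at 28 °C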
# Dynein cargo inh: inhibitors of GR-EGFP nuclear translocation, primary screen, dynein cargo transport inhibitor project, imaging, high-content, 3617.4 mouse cells | 0.47% of 220,000 active | test concentration mostly 20 µM; stimulated with dexamethasone, 1 µM; stronger effect = lower value | z-score, hits read low;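 active = plate z-score of nuclear minus cytoplasmic receptor signal below a set negative limit, without overly bright fluorescence or cell loss, cut at about -3.5 in these data, passing the limit was not always enough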;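 note: z-score of nuclear minus cytoplasmic ring GR-EGFP intensity difference per well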
#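 Schedule: 48 h induction, then 1 h compound, then 30 min agonist, 37 °C. Buffer or medium: tetracycline-free induction medium containing charcoal-stripped FBS. Reagent: 1.0 µM final dexamethasone stimulus. Evaluation: nuclear versus cytoplasmic GR-EGFP signal, averaged per well. Signal: high-content fluorescence imaging after fixation.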
# Starred values were filed as active, the others as inactive; i = inactive; u = inconclusive; x = no result given.
SMILES,b-catenin transl,HSV replic up,MT stabilizer,L major viab,Dynein cargo inh
COc1cccc(N2CCN(C3C4CC5CC(C4)CC3C5)CC2)c1 (stereo not given),-2,i,3,2,-0.18
CCCC(=O)NC(=S)Nc1cc(-c2nc3ncccc3o2)ccc1C,-1,i,x,x,-1.3
COc1ccccc1-c1cc(C(=O)NCc2cccs2)no1,-1,i,2,-6,-0.25
Clc1ccc2nc(C3CCN(Cc4ccccc4)CC3)[nH]c2c1,0,i,2,88*,0.13
NC(=O)CSc1cn(Cc2ccc(F)cc2)c2ccccc12,-5,i,1,0,-0.041
Cc1cccc(N(C(=O)CCC(=O)Nc2cc(C)on2)C(C(=O)NC2CCCC2)c2ccc(C)o2)c1 (stereo not given),0,i,2,89*,2.1
COc1ccccc1NC(=O)Cn1c(=O)oc2ccccc21,0,i,3,2,1.9
Cc1c(Cl)cccc1NC(=S)NCCc1ccccn1,2,i,x,x,1.7
COc1ccc2c(c1)CCC(C)N2S(=O)(=O)c1ccc(C2CNC(=O)C2)cc1 (stereo not given),1,i,4,95*,0.043
Cc1c([N+](=O)[O-])cc(C(=O)Oc2cccc(C(=S)N3CCOCC3)c2)cc1[N+](=O)[O-],0,i,1,-7,-1.1
CCOc1cc(C)c(C(C)C)cc1S(=O)(=O)n1cnc(C)c1,0,i,18*,26,-0.68
CCCn1c(=O)c(C(=O)NCc2ccc(OC)c(OC)c2)c(O)c2ccccc21,-1,i,5,-6,0.43
Cc1ccc(S(=O)(=O)N2CCCCC2)cc1NC(=O)CNCc1ccco1,-2,i,x,x,0.55
COC1CCN(Cc2cn(Cc3ccccc3)nc2-c2cc3ccccc3o2)CC1,0,i,3,50*,0.75
Cc1nc(N2CCN(C)CC2)c2sc(=S)n(-c3ccccc3)c2n1,-2,i,2,3,0.81
CC(Cc1ccccc1)C(=O)Nc1ccccc1 (stereo not given),1,u,2,-6,1.8
NS(=O)(=O)c1ccc(N2N=C(c3ccc(Br)cc3)CC2c2ccc(F)cc2)cc1 (stereo not given),6,i,7,95*,-3.3
O=[N+]([O-])c1ccc(CNC2CCCc3ccccc32)cc1 (stereo not given),-2,i,2,83*,0.72
COc1cc([N+](=O)[O-])cc(/C=N/NC(=O)CSc2nnc(-c3ccccc3)n2C)c1O,0,i,x,x,-0.57
CC(C)CCNC(=S)Nc1ccccn1,-4,i,4,68*,0.14
O=C(/C=C\c1ccc2c(c1)OCO2)Nc1nnc(SCC(=O)OCc2ccccc2)s1,0,i,2,92*,0.46
COc1cccc(Oc2cncnc2-c2ccc(OC)cc2O)c1,1,i,6,93*,-0.37
CC1=Nc2ccccc2/C1=C/c1sc(=O)n(CC(=O)N2CCCC2)c1O,0,i,4,4,1.4
Cc1nc(C)c(-c2csc(Nc3cccc(O)c3)n2)s1,1,i,7,7,0.61
Brc1cccc(OCCCN2CCCCCC2)c1,4,i,6,96*,-0.86
SMILES,b-catenin transl,HSV replic up,MT stabilizer,L major viab,Dynein cargo inh
CN(C)c1ccc(O)c2c1CC1CC3[C@@H](N(C)C)C(=O)C(C(N)=O)=C(O)[C@]3(O)C(=O)C1=C2O (stereo not given in full),1,i,4,83*,0.33
Cc1cc(C(=O)Nc2ccccc2)c(C)o1,x,x,3,-6,-0.028
O=C(C(Cc1ccc(Cl)cc1)NS(=O)(=O)c1ccccc1)N1CC[C@@]2(O)CCCC[C@H]2C1 (stereo not given in full),1,i,2,51*,-0.19
COc1ccc(C(c2nnnn2CCc2ccccc2)N2CCN(C3CCCC3)CC2)cc1 (stereo not given),1,i,2,99*,-0.0016
Cc1ccc(NS(=O)(=O)c2cc(C(=O)O)ccc2Cl)cc1,1,i,5,2,3.5
Cc1ccc(NS(=O)(=O)c2cccc(C(=O)Nc3cc(C)on3)c2)cc1,-1,i,4,91*,-0.57
COc1ccc(-c2csc(NC3=NCCCCC3)n2)cc1,15,i,3,88*,0.14
N#CC1=C(N)C(C#N)(C#N)[C@H](c2c(F)cccc2F)[C@H]2CC3(CC=C12)OCCO3,-2,i,26*,20,-1.6
CC(=O)c1ccc(OCC(=O)c2ccc(-c3ccccc3)cc2)cc1,1,i,3,60*,0.59
COC(=O)c1cc(NC(=O)CC2SC(=Nc3ccccc3)N(CCc3c[nH]c4ccccc34)C2=O)cc(C(=O)OC)c1 (stereo not given),3,i,3,99*,-0.74
CC(C)[C@H]1C=C(C(=O)O)O[C@@H](OCc2ccc(CO)cc2)C1,-1,i,x,x,-0.62
CCC(=O)N(C)CCc1cc2c(c(OC)c1/C=N/NC(=O)c1ccncc1)OCO2,-1,i,x,x,-1.1
Cc1nc2ccc(Cl)cc2nc(C)/c1=N\O,6,i,3,8,-0.57
CC(C)c1ccc2c(c1)C(c1cccs1)=NNC(c1ccncc1)=N2,-2,i,2,44,-0.18
CCOC(=O)C(C(=O)Nc1nccs1)C1CCCCC1 (stereo not given),-10,i,2,52*,3.3
Cc1ccnc(NC(c2ccccn2)c2c(C)[nH]c3ccccc23)c1 (stereo not given),-3,i,4,74*,-1.3
CCN1CCN(c2nc(N)c([N+](=O)[O-])c(Nc3cccc(C)c3)n2)CC1,6,i,4,100*,1.1
Cc1c(C(=O)NC(=S)Nc2ccc(NC(=O)c3cccs3)cc2)cccc1[N+](=O)[O-],x,i,2,98*,-0.54
CC(c1ccccc1)N1CNc2c(c(=O)n(C)c(=O)n2C)C1 (stereo not given),-3,i,5,-4,0.47
O=C(CSc1ncn[nH]1)N1N=C2/C(=C/c3ccccc3)CCCC2C1c1ccccc1 (stereo not given),5,i,7,6,0.36
O=C(Nc1ccccc1C(F)(F)F)c1ccc(CN2CCC(Cc3ccccc3)CC2)cc1,-1,i,3,64*,4
C/C(=N\O)C(=O)NCC1CCNCC1,0,i,7,-4,-0.11
Cc1cc(=O)oc(C)c1C(=O)NCc1cccnc1,x,i,3,-4,1
Cc1ccc(S(=O)(=O)c2c(N)n(Cc3ccco3)c3nc4ccccc4nc23)cc1C,-2,i,3,91*,-0.64
CCOC(=O)c1c(C)[nH]c(C=Nc2ccc(OC)cc2)c1O,-2,i,3,18,-0.099
Cc1ccc(CSc2nc3c(c(N(C)C)n2)CCCC3)cc1,-1,i,12,8,-0.18
